Screening data from PubChem.
EphB4 antag = antagonists of human EphB4-ephrin-B2 interaction. P54760. EphB4 LBD / TNYL-RAW-Alexa532 peptide, fluorescence polarization. inhibition, % at 7 µM. 97,000 tested, 0.15% active. AID 720;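 active = inhibition above the screen-wide mean inhibition plus 3 SD, cut at about 15% in these data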
Plk1 PBD FP = Plk1 (human) PBD binding inhibition. AID 693. Plk1 PBD phosphopeptide binding, fluorescence polarization. 97,000 tested, 0.13% active. inhibition, %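 (tested at about 20 µM)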; in the data active = inhibition above about 34%, passing the limit was not always enough
PLK1 inh = PLK1 (human) kinase inhibition; inhibition, % at 10 µM; P53350; 97,000 tested, 0.53% active; AID 619; recombinant PLK1 kinase, TR-FRET peptide phosphorylation;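 active = inhibition of 50% or more in the single-concentration screen; inactive = inhibition below 50%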
Cav3 T inh = blocks human Cav3.2 T-type calcium channel; O95180; Cav3.2-expressing cells, Fluo-4 calcium fluorescence FDSS; stronger effect = lower value; B-score at 10 µM; 100,000 tested, 4% active; AID 449739;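 active = single-dose well whose peak fluorescence ratio is a statistical outlier from its plate by either plate-standardised score or position-corrected B-score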
FAK inh = blocks human focal adhesion kinase activity | Q05397 | inhibition, %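 (tested at 7 µM)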 | 97,000 tested, 0.84% active | biochemical FAK kinase activity assay; in the data active = inhibition above about 19%
Rev-RRE block = HIV Rev-RRE protein-RNA interaction inhibition | P05866 | Rev peptide-RRE RNA binding, FRET | inhibition, % at 8 µM | 97,000 tested, 0.79% active;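 active = inhibition above the screen-wide mean plus 3 SD, cut at about 35% in these data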
Target sequence (P05866 whole entry, looked up): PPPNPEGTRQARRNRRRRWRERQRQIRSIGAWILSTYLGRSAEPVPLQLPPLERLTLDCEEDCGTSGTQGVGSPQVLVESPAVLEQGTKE
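Material: labelled RRE RNA duplex and labelled Rev peptide / Buffer or medium: HEPES pH 7.5 salt buffer with EDTA / Compound dosing: single point, 8 µM final nominal compound concentration / Benchmarks: DMSO low control, neomycin B high control / Timing: 5 min preincubation and 15 min binding, 25 °C / Technique: FRET fluorescence readout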
Hits are given with their value; i = inactive; nt = not tested or not shown; [ ] = remark or other dose. Compounds with a hit are over-represented: about 5.3% of the library has one in this group of screens.

SMILES	EphB4 antag	Plk1 PBD FP	PLK1 inh	Cav3 T inh	FAK inh	Rev-RRE block
O=C(CC(SCc1ccco1)c1ccc(O)cc1)c1cccs1 (centres undefined)	i	i	i	-4.5	i	i
NC(=O)C1=C[C@@H](c2ccccc2)C[C@@H](OCc2ccc(CO)cc2)O1	nt	nt	nt	i	nt	nt
Cc1cc(NC(=O)c2noc3c2CCCC3)nn1Cc1ccc(Cl)cc1	i	i	i	-4.8	i	i
CSc1ccccc1C(=O)NCc1ccc2c(c1)OCO2	i	i	i	i	i	i
O=[N+]([O-])c1ccc(N2CCN(CCO)CC2)cc1Sc1nc2ccccc2[nH]1	i	i	i	nt	i	i
COc1cc(/C=C2/N=C(c3ccccc3)OC2=O)c(F)cc1OCc1ccccc1	nt	nt	nt	i	nt	nt
COCCOC(=O)C(C#N)c1nc2ccccc2nc1N1CCCC1 (centres undefined)	i	i	i	i	i	i
CCN(CC)c1ccc2c(c1)oc(=O)c1c(Cl)cc(=O)oc12	i	i	i	i	i	129[fluorescence artefact?]
Cc1ccc(S(=O)(=O)Oc2ccc(/C=N/NC(=O)c3nn(C)cc3Cl)cc2)cc1	i	i	i	i	i	i
COc1ccc(OC)c(C(c2nnnn2C2CCCC2)N2CCc3ccccc3C2)c1 (centres undefined)	i	i	i	nt	i	i
Cn1cccc1Cc1nnc(SCC(N)=O)n1-c1ccc(F)cc1	i	i	i	i	i	i
CCC(C(=O)NC1CCCC1)N(Cc1ccco1)C(=O)Cn1nnc(-c2ccc(C)cc2)n1 (centres undefined)	i	i	i	-3.7	i	i
Cn1c(-c2ccc(C=O)s2)nc2c3ccccc3c3ccccc3c21	i	i	i	-5.5	i	81
Cc1ccc(C)c(OCCOCCN2CC(C)OC(C)C2)c1C (centres undefined)	i	i	i	i	i	i
Nc1cnc(CNc2ccccc2Cl)cn1	nt	nt	nt	i	nt	nt
CCN(CC)CC#CCC(C)(c1ccccc1)c1ccccc1	i	i	i	i	i	i
COCCNC(=O)CN(c1ccc(C)cc1)S(=O)(=O)c1ccccc1	i	i	i	i	i	i
O=c1c2c([nH]c3ccc(Br)cc13)CCCC2	nt	nt	nt	i	nt	nt
Cc1ccc2c(c1)c(-c1ccccc1)nc1nncn12	nt	nt	nt	i	nt	nt
S=C(Nc1cccc(Cl)c1)NC1CCCCC1	i	i	i	-4.1	i	i
COC(=O)C(NC(=O)c1ccccc1)(Nc1cc(C)cc(C)n1)C(F)(F)F (centres undefined)	i	i	i	-4.2	i	i
COc1ccc(/C(C#N)=C/c2c(-c3ccc(Cl)cc3)nc3c(C)cccn23)cc1	i	i	i	-5.8	i	i
COc1ccccc1N1CCN(C(c2ccccc2Cl)c2nnnn2C(C)(C)C)CC1 (centres undefined)	i	i	i	-6.76	i	i
O=C(C1=C[C@@H](c2coc3ccccc3c2=O)C[C@@H](OCCCCO)O1)N1CCN(Cc2ccc3c(c2)OCO3)CC1	nt	nt	nt	i	nt	nt
CCc1ccc(-c2cc(C(=O)Nc3c(C)n(C)n(-c4ccccc4)c3=O)c3ccccc3n2)s1	i	i	i	-4.3	i	i
SMILES	EphB4 antag	Plk1 PBD FP	PLK1 inh	Cav3 T inh	FAK inh	Rev-RRE block
Cc1ccc(/C(CSc2nccn2-c2ncc(C(F)(F)F)cc2Cl)=N\O)cc1	i	i	i	-6.2	i	i
CC1CCCN(c2ccc(/C=C(\C#N)c3nn(-c4ccccc4)c(N)c3C#N)cc2[N+](=O)[O-])C1 (centres undefined)	i	i	i	i	i	i
CC1(C)CC(=O)C=C(NNC(=O)c2ccccc2O)C1	i	i	i	i	i	36.4
CCCCN(CCCC)C(=O)c1nsnc1-c1ccccc1O	i	i	i	i	i	i
S=C(NCCSCc1ccccc1Cl)Nc1ccccc1	i	i	i	-6.4	i	i
O=C(CSc1nnc(SCC(=O)NCc2ccc3c(c2)OCO3)s1)NCc1ccc2c(c1)OCO2	i	i	i	i	i	i
O=C1C2C(C(=O)N1/N=C/c1cc(Br)cc([N+](=O)[O-])c1O)C1C=CC2C12CC2 (centres undefined)	i	i	i	-6	i	i
O=C(Cn1nnc(-c2ccncc2)n1)N(C1CCCCC1)C1CCCCC1	i	i	i	i	i	i
COC(=O)c1cccc(C23CC4(C2)[C@H](CN(Cc2cccnc2)[C@@H]4c2ccccc2)C3c2ccccc2)c1 (some centres undefined)	nt	nt	nt	i	nt	nt
CN1CCN(C(=O)CN(CCc2ccccc2)S(C)(=O)=O)CC1	i	i	i	nt	i	i
CC(Sc1ccc(Cl)cc1)C(=O)Nc1ccc2c(c1)OCO2 (centres undefined)	i	i	i	-5.8	i	i
c1cncc(-c2nnc3sc(C4CCCCC4)nn23)c1	i	i	i	3.2	i	i
O=C(CN1C(=O)C2(OCCO2)c2ccccc21)c1ccc(Br)cc1	i	i	i	-5.5	i	i
COC(=O)Cc1ccc(NC(=O)c2ccc(C(C)(C)C)cc2)cc1	i	i	i	-5.2	i	i
CC1=NN(/C(=N\c2nnc(C)s2)Nc2ccc(C)cc2)[C@H](c2ccc(C)cc2)S1	i	i	i	i	21	i
O=C1CN(C(=O)c2ccccc2)c2ccccc2N1	i	i	i	i	i	i
CO/C([O-])=N/c1c[n+](-c2ccc(Cl)cc2)no1	i	i	i	i	i	i
COc1ccc(NC(=O)C(c2ccccc2)N(C)C(=O)c2cnccn2)cc1 (centres undefined)	nt	nt	nt	-4.18	nt	nt
O=C(NCc1ccco1)c1cc2sccc2n1Cc1ccccc1	i	i	i	-5.6	i	i
O=C(Nc1ccccc1)N1CCc2ccccc21	i	i	i	i	i	i
CCOc1ccc(C(CC(=O)O)NC(=O)C23CC4CC(CC(C4)C2)C3)cc1 (centres undefined)	nt	nt	nt	i	nt	nt
COc1ccc(C2NC(=O)NC(O)(C(F)(F)F)C2C(=O)c2ccc(C)cc2)cc1 (centres undefined)	i	i	i	i	i	i
CCOc1ccc(NC(=O)CSc2nnc(Cc3cccn3C)n2-c2ccc(F)cc2)cc1	nt	nt	nt	-7.4	nt	nt
O=C(Cn1cnc2ccccc21)N/N=C/c1ccccn1	i	i	i	nt	i	i
COc1ccc(N2CCN(C(c3ccccc3OC)c3nnnn3C3CCCC3)CC2)cc1 (centres undefined)	nt	nt	nt	-5.9	nt	nt
COc1ccc(C2C(C(C)=O)=C(C)Nc3ncnn32)cc1OC (centres undefined)	i	i	i	i	i	i
Cc1cccc(NC(=O)C(c2cccc([N+](=O)[O-])c2)N2CCCCC2)c1 (centres undefined)	i	i	i	-8	i	i
